The target in test [1] is Sigma non-opioid intracellular receptor 1 (Cavia porcellus, UniProt Q60492). In words: Displacement of [3H](+)-pentazocine from guinea pig brain sigma 1 receptor. For orientation: In a radioligand displacement assay an active substance lowers the binding of a labelled ligand.
A short description of test [2]: Displacement of [3H]DTG rom guinea pig brain sigma 2 receptor. On the set-up: species or system Cavia porcellus.
For test [3], the species on record is Rattus norvegicus. Nature of the test: Increase of caspase 3 cleavage in albino Wistar rat primary astroglial cells at 25 uM after 24 hrs relative to control. The class given is functional. The essentials: (§1)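 Primary astrocytes from 1–2-day-old Wistar rat brains were grown 14 DIV, then exposed to ligand 25 µM for 24 h. Cells were lysed and sonicated, and 30 µg protein was run on 10% SDS-PAGE. Mean ± SD of four experiments; t test.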

Test [4] is filed under the species Rattus norvegicus. Nature of the test: Increase in TG-2 expression in albino Wistar rat primary 14 DIV astroglial cell at 25 uM after 24 hrs by CLSM analysis. The class given is functional. The essentials:
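Astrocytes at 14 DIV were treated with 25 µM for 24 h and fixed in 4% paraformaldehyde for 20 min. They were blocked with 1% normal serum for 1 h, then incubated overnight with anti-TG-2 monoclonal (1:500), followed by FITC and TRITC anti-IgG (1:64, 2 h each). Confocal imaging at fixed settings measured cytosolic and nuclear fluorescence intensity versus control after nonspecific subtraction.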

The species entered for test [5] is Rattus norvegicus. Nature of the test: Activity at sigma 2 receptor in rat astroglial cells. The class given is cell-based.
A short description of test [6]: Increase in apoptosis in albino Wistar rat primary 14 DIV astroglial cells at 25 uM after 24 hrs by TUNEL assay relative to control. The class given is functional. The essentials: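 Astrocytes at 14 DIV were treated 24 h at 25 µM. TUNEL labelling with fluorescein-dUTP at free 3′-OH DNA ends; apoptotic cells appear green (FITC), nonapoptotic cells red (PI). Apoptotic cells were counted against all cells in 10 random fields per dish and expressed as a percentage.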

For test [7], the species on record is Rattus norvegicus. In words: Increase in TG-2 expression in albino Wistar rat primary astroglial cells at 25 uM after 24 hrs. In kind it is functional. The essentials:
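Primary Wistar rat astrocytes at 14 DIV were exposed to ligand 25 µM for 24 h. Densitometric percentage of TG-2 versus untreated control; HUVEC extract as positive control. Mean ± SD of four experiments.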

The species entered for test [8] is Rattus norvegicus. Nature of the test: Decrease of caspase 3 cleavage in albino Wistar rat primary astroglial cells at 25 uM after 24 hrs relative to control. In kind it is functional. Put shortly:
as §1

Calls of active or inactive are those of the source. The calls are words filed in the database; no cut-off is given here.

Chain of Sigma non-opioid intracellular receptor 1 (Q60492 whole entry): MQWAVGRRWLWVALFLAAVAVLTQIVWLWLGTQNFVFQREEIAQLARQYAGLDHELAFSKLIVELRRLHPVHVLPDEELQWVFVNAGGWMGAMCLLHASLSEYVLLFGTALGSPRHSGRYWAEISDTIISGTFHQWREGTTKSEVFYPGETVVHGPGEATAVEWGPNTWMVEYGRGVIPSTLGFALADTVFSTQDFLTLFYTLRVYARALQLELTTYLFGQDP

A word on the Ki: it is a measure of affinity in units of concentration, obtained from inhibition or displacement. For `COC(=O)C1(c2ccc([N+](=O)[O-])cc2)CC1CN1CCC(O)(c2ccccc2)CC1` (stereo not given), the results for the Ki in test [1] and in test [2] were 1.9 nM and 18 nM, respectively.

Turning to `COC(=O)C1(c2ccc([N+](=O)[O-])cc2)CC1CN1CCC(Cc2ccccc2)CC1` (stereo not given), the results for the Ki in test [1] and in test [2] were 0.68 nM and 9 nM, respectively.

In test [2], `Cc1ccccc1NC(=N)Nc1ccccc1C` [DITOLYLGUANIDINE] gave a Ki of 49 nM.

Regarding `COC(=O)C1(c2ccc(Cl)cc2)CC1CN1CCC(Cc2ccccc2)CC1` (stereo not given), the figures for the Ki in test [1] and in test [2] were 0.82 nM and 11.9 nM, respectively.

`COC(=O)C1(c2ccc(N)cc2)CC1CN1CCN(c2ncccn2)CC1` (stereo not given): the results for the Ki in test [1] and in test [2] were above 10000 nM and 3590 nM, respectively.

Take `CC[C@H]1C[C@H]2C[C@H]3c4[nH]c5ccc(OC)cc5c4CCN(C2)[C@@H]13` [IBOGAINE]: the outcome in the test listed under Rattus norvegicus [3], in the test filed under Rattus norvegicus [4] and in the test filed under Rattus norvegicus [7] was Active. The Activity entry in the test listed under Rattus norvegicus [5] (filed as agonist) is “Agonist”. For the same compound, the Ki in test [2] stood at 9310 nM. Moreover, the Ratio in test [6] is given as 95%.

Regarding `COC(=O)C1(c2ccc([N+](=O)[O-])cc2)CC1CN1CCN(c2ccccn2)CC1` (stereo not given), the Ki was 769 nM in test [1] and above 10000 nM in test [2].

`COC(=O)C1(c2ccc(N)cc2)CC1CN1CCN(c2ccccn2)CC1` (stereo not given): the Ki in test [1] and in test [2] was above 10000 nM throughout.

As to `COC(=O)C1(c2ccccc2)CC1CN1CCN(c2ncccn2)CC1` (stereo not given), the Ki was 3090 nM in test [1] and above 10000 nM in test [2].

For `COC(=O)C1(c2ccc(OC)cc2)CC1CN1CCN(c2ncccn2)CC1` (stereo not given), the figures for the Ki in test [1] and in test [2] were 2030 nM and above 10000 nM, respectively.

As for `COC(=O)C1(c2ccc(OC)cc2)CC1CN1CCC(Cc2ccccc2)CC1` (stereo not given), the Ki was found to be 1 nM in test [1] and 14 nM in test [2].

As for `COC(=O)C1(c2ccc(C)cc2)CC1CN1CCN(c2ncccn2)CC1` (stereo not given), the inhibition constant Ki worked out at 353 nM in test [1] and 3360 nM in test [2].

As to `COC(=O)C1(c2ccc(Cl)cc2)CC1CN1CCN(c2ncccn2)CC1` (stereo not given), the Ki in test [1] worked out at 350 nM; in test [2] it was 2710 nM.

Turning to `COC(=O)C1(c2ccc(C)cc2)CC1CN1CCC(Cc2ccccc2)CC1` (stereo not given), the values for the Ki in test [1] and in test [2] were 0.97 nM and 8.9 nM, respectively.

Turning to `COC(=O)C1(c2ccc(C)cc2)CC1CN1CCN(c2ccccn2)CC1` (stereo not given), the Ki in test [1] amounted to 497 nM; in test [2], 2170 nM.

Consider `COC(=O)C1(c2ccc(Cl)cc2)CC1CN1CCN(c2ccccn2)CC1` (stereo not given), for which the Ki was found to be 707 nM in test [1] and 2400 nM in test [2].

Consider `COC(=O)C1(c2ccc(OC)cc2)CC1CN1CCC(O)(c2ccccc2)CC1` (stereo not given), for which the Ki in test [1] was found to be 3.1 nM; in test [2] it was 53 nM.

As to `COC(=O)C1(c2ccccc2)CC1CN1CCC(O)(c2ccccc2)CC1` (stereo not given), the Ki in test [1] was 3.1 nM; in test [2], 34 nM.

Take `COC(=O)C1(c2ccccc2)CC1CN1CCN(c2ccccn2)CC1` (stereo not given): the values for the Ki in test [1] and in test [2] were 1330 nM and 6290 nM, respectively.

On to `COC(=O)C1(c2ccccc2)CC1CN1CCC(Cc2ccccc2)CC1` (stereo not given), for which the Ki in test [1] stood at 2.2 nM; in test [2], 13.2 nM.

Consider `CN(C)CCN(C)CCc1ccc(Cl)c(Cl)c1`, for which the result in the test listed under Rattus norvegicus [8] and in the test listed under Rattus norvegicus [4] was Active. The Activity entry in the test filed under Rattus norvegicus [5] (filed as agonist) is “Agonist”. For the same compound, the Ratio in test [6] stood at 7%. In addition, in the test listed under Rattus norvegicus [7], the outcome was inactive.

Regarding `CC[C@H]1C[C@@H]2C[C@H]3c4[nH]c5ccc(OC)cc5c4CCN(C2)[C@@H]13` [IBOGAINE], the Ki in test [1] is 250 nM. This lies in the sub-micromolar range.

`COC(=O)C1(c2ccc([N+](=O)[O-])cc2)CC1CN1CCN(c2ncccn2)CC1` (stereo not given): the results for the Ki in test [1] and in test [2] were 619 nM and above 10000 nM, respectively.

As for `CC(C)=CCN1CC[C@]2(C)c3cc(O)ccc3C[C@H]1[C@H]2C` [(+)-PENTAZOCINE], the outcome in the test filed under Rattus norvegicus [8] was Active. Moreover, in the test listed under Rattus norvegicus [5], the result was inactive. Moreover, in test [2], the Ki was determined as 1540 nM.

In the case of `COC(=O)C1(c2ccc(OC)cc2)CC1CN1CCN(c2ccccn2)CC1` (stereo not given), the figures for the Ki in test [1] and in test [2] were 1260 nM and above 10000 nM, respectively.

With `COC(=O)C1(c2ccc(Cl)cc2)CC1CN1CCC(O)(c2ccccc2)CC1` (stereo not given), the Ki in test [1] came to 1.7 nM; in test [2] it was 19 nM.

For `O=C(CCCN1CCC(O)(c2ccc(Cl)cc2)CC1)c1ccc(F)cc1`, in the test listed under Rattus norvegicus [4], the result was Active. Further, the Activity entry in the test listed under Rattus norvegicus [5] (filed as agonist) is “Agonist”.

The values above are taken from ChEMBL document CHEMBL1142963, “Novel sigma receptor ligands: synthesis and biological profile” (J Med Chem, 2007).
